In the library only some 2% were active in any assay of this set; here they are far more common.
DENV2 CPE – DENV2-induced cell death inhibition; DENV2-infected cells, cytopathic effect rescue, plate reader; CPE inhibition, % at 9.99 µM; hit rate 1.7% among 350,000; AID 651640; in the data active = CPE inhibition above about 20%, passing the limit was not always enough; inconclusive = no clear call, values can overlap the other calls; tested in BHK-21 cells;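 also: 0% = median of neutral control wells and 100% = median of positive control wells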
FN deposition inh – fibronectin deposition inhibition; hit rate 0.086% among 350,000; AH1F fibroblasts, Alexa488-fibronectin deposition fluorescence, overnight; inhibition, % at 12.6 µM;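 active = mean inhibition across replicates of 30% or more, regardless of how many single replicates reach that level; inconclusive = mean under 30% yet at least half of replicates reach 30%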;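 also: positive control wells lacked labelled fibronectin entirely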
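test system = AH1F fibroblasts assembling fluorescent fibronectin matrix | quantity = 10000 AH1F cells per well | buffer or medium = DMEM plus 2% serum, read in PBS | doses = single dose, pinned | incubation = 1 h cell attachment, overnight exposure to compound and label | detection = fluorescence at 485 nm excitation, 525 nm emission | read-out basis = inhibition from reduced deposited-fibronectin fluorescence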
Xi reactivation – reactivates the inactive X chromosome in mouse fibroblasts; XiGFP mouse fibroblasts, % GFP-positive cells imaging, 3 d; cells co-treated with 5-aza-dC sensitizer; scaled so ellipticine positive control = 100%; activation, % at 7.58 µM; hit rate 0.055% among 360,000; AID 743238;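 active = mean normalized replicate activation at least 10% and every replicate at or above 10%; inconclusive = only one of the two criteria met; inactive = mean below 10% and not all replicates reach 10%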;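 also: 0% = median of on-plate neutral control wells and 100% = ellipticine 6 µM median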
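material = 68-5-11 XiGFP fibroblast line | medium = DMEM plus 5-aza-dC sensitizer | schedule = 3 days compound exposure | benchmarks = positive control ellipticine, 6 µM final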
CaV13 FRET inh – Disruptors of the CACNA1D IQ motif to Ca2+-dependent inactivation inhibitor domain association, primary screening, Förster resonance energy transfer in intact living …; HEK cells, CFP/YFP FRET ICDI-IQ, plate reader, 10 min; percent FRET-ratio fall versus neutral wells; inhibition, % at 12.3 µM; hit rate 0.098% among 340,000;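 active = mean replicate inhibition of at least 30% and at least 1% of replicates passing that level; inconclusive = only one of the two criteria is met; inactive = neither criterion is met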;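 also: 0% = median of the neutral control wells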
Casp6 inh – blocks human caspase-6 cleavage activity; inhibition, % at 12.5 µM; purified caspase-6, Z-VEID-R110 cleavage fluorescence; hit rate 0.53% among 350,000; P55212;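 active = mean inhibition across replicates at least about 35%, with every replicate also reaching that limit, limit read from the data; inconclusive = only one of the two criteria met; inactive = neither criterion met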;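 also: 0% = median of neutral control wells and 100% = no fluorescence left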
Target sequence (P55212 24-179 limits assumed): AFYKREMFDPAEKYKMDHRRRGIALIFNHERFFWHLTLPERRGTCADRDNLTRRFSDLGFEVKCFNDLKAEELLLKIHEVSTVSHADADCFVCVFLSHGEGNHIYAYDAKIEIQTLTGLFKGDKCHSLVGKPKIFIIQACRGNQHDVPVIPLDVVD
Target sequence (P55212 194-293 limits assumed): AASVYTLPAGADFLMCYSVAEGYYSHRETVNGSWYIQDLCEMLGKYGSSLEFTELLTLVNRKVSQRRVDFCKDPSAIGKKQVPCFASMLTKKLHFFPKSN
CASP1 counter – caspase-1 (human) inhibition counter-screen; shares compounds with Casp6 inh; 100 tested, under 10 active; purified caspase-1, Z-YVAD-R110 cleavage fluorescence; AID 743289; activity change, negative = inhibition, % at 35 µM;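 active = compounds lowering fluorescence whose fitted half-maximal concentration is no more than twice their top tested dose; inconclusive = flat fit with 30 to 70% inhibition, or poor fit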
Target sequence (P29466 whole entry, looked up): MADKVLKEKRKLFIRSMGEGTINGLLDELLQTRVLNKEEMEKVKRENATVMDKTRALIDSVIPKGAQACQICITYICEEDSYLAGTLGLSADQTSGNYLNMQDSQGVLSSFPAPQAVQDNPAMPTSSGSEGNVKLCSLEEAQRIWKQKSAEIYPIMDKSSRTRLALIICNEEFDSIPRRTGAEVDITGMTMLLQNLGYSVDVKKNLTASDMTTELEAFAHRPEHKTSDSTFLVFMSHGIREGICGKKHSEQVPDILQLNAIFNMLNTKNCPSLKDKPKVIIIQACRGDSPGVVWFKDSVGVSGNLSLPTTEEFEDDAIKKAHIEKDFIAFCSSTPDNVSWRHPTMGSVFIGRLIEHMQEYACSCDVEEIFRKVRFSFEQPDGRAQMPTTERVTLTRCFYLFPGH
* marks the source's active call; other numbers are inactive results; u = inconclusive; x = no result given.

SMILES	DENV2 CPE	FN deposition inh	Xi reactivation	CaV13 FRET inh	Casp6 inh	CASP1 counter
C[C@@H]1CN([C@@H](C)CO)C(=O)c2cc(Br)cnc2O[C@@H]1CN(C)Cc1ccncc1	-4	-15	0	x	1	x
Nc1c(O)cccc1C(=O)O	-6	0	0	-5	56*	4
COc1ccc([N+](=O)[O-])cc1NC(=O)CCS(=O)(=O)c1ccc(Br)cc1	-4	2	0	-18	31	-2
Nc1ccc(Nc2ccccc2)c(S(=O)(=O)O)c1	1	-4	0	-2	86*	-8
O=C(O)CCc1ccc(-c2ccc(Br)cc2)n1CC(=O)O	3	x	x	-9	47*	10
COC(=O)C[C@H]1C[C@H]2c3cc(NS(C)(=O)=O)ccc3O[C@H]2[C@H](CO)O1	0	x	0	x	-1	x
O=C(O)C1Nc2c(Cl)cc(Cl)c(Cl)c2C2C=CCC12 (stereo not drawn)	5	-3	0	-2	40*	21
O=C1Cc2ccccc2C(=O)N1	-10	-4	0	-5	99*	-7
CCCCNC(=O)c1nc(C2CCNCC2)oc1-c1cccc(C(F)(F)F)c1	-3	10	0	-6	92*	-2
CCn1c(SCC(=O)N2CCC(C)CC2)nc2c([nH]c3ccccc32)c1=O	-1	-5	0	-5	1	x
O=S(=O)(O)c1cc(O)c2cc(Nc3ccccc3)ccc2c1	-2	-1	1	-9	80*	13
NS(=O)(=O)c1ccc(NC(=O)COC(=O)c2ccc([N+](=O)[O-])s2)cc1	0	-3	0	1	92*	4
N#C[C@H]1[C@@H](c2ccccc2C2=CCCCC2)[C@H](CO)N1S(=O)(=O)c1ccccc1	-8	-4	0	x	-2	x
O=C1CN(C(=O)COC(=O)c2ccc([N+](=O)[O-])s2)c2ccccc2N1	x	x	x	x	x	-1
O=C(C[C@H]1C=C[C@H](NC(=O)c2ccc(F)cc2)[C@@H](CO)O1)NCc1ccncn1	-7	1	1	x	1	x
COc1ccc2c3c(n(C)c2c1)[C@@H](CO)N(C(=O)Cc1ccccc1)CC31CCN(C(=O)Cc2ccccc2)CC1	-11	x	0	x	0	x
COc1ccc(NC(=O)N(C)C[C@H]2OCCCC[C@@H](C)Oc3ccc(NC(=O)CCC(F)(F)F)cc3C(=O)N([C@@H](C)CO)C[C@@H]2C)cc1	-9	x	0	x	1	x
Oc1cc(NCCc2cccnc2)cc2cccnc12	-4	-4	1	-13	49*	5
CC(C)NC(=O)N(C)C[C@H]1Oc2c(NS(=O)(=O)c3ccc(Cl)cc3)cccc2C(=O)N([C@H](C)CO)C[C@H]1C	7	-4	-1	x	-2	x
C[C@H](CO)N1C[C@H](C)[C@H](CN(C)S(=O)(=O)c2cn(C)cn2)Oc2ccc(NC(=O)CCN3CCOCC3)cc2C1=O	7	-7	0	x	-1	x
Cc1ccc(C)c(NC(=O)CN(C)C(=O)c2cccc(-n3cccc3)c2)c1	-4	0	0	-6	59*	-1
COc1ccc(OC)c(Nc2cc3ccccc3c(=O)[nH]2)c1	u	-11	0	-8	99*	23
C[C@H](CO)N1C[C@H](C)[C@@H](CN(C)C(=O)Nc2ccccc2)Oc2c(NS(=O)(=O)c3ccc(Cl)cc3)cccc2C1=O	-1	x	-1	x	-2	x
Nc1cc(S(=O)(=O)O)cc([N+](=O)[O-])c1O	4	18	0	5	59*	-3
O=C1Nc2ccccc2CCc2ccccc21	-2	4	0	-2	0	x
SMILES	DENV2 CPE	FN deposition inh	Xi reactivation	CaV13 FRET inh	Casp6 inh	CASP1 counter
COc1ccc2c3c([nH]c2c1)[C@H](CO)N(C(=O)C1CC1)CC31CCN(S(C)(=O)=O)CC1	10	x	0	x	1	x
O=c1c(CO)cc(CO)cc(CO)c1O	8	1	0	-3	71*	0
Nc1cc2nn(-c3ccccc3)nc2cc1Cl	0	-3	0	-2	98*	2
O=c1c2c3c(sc2nc(NCCOCCO)n1Cc1ccco1)CCCCC3	-1	3	0	-5	1	x
O=C(O)Cc1ccc(-n2cccc2)cc1	3	-20	0	13	70*	-1
CC(=O)Nc1cccc2c1O[C@H](CN(C)S(C)(=O)=O)[C@H](C)CN(C)C2=O	x	-10	0	x	x	x
CCC(=O)N[C@@H]1CC[C@H](CCNS(=O)(=O)c2ccc(Cl)cc2)O[C@@H]1CO	-2	x	0	x	-2	x
CO[C@H]1CN(C)C(=O)c2ccc(NC(C)=O)cc2OC[C@@H](C)N(Cc2cccc(F)c2)C[C@H]1C	u	-6	0	x	-1	x
C[C@@H]1CCCCO[C@@H](CN(C)C(=O)Nc2ccc3c(c2)OCO3)[C@@H](C)CN([C@H](C)CO)C(=O)c2cc(NC(=O)NC3CCCCC3)ccc2O1	x	x	0	x	x	x
C[C@H](CO)N1C[C@H](C)[C@@H](CN(C)C(=O)Nc2ccc3c(c2)OCO3)Oc2c(NC(=O)Cc3cn(C)c4ccccc34)cccc2C1=O	x	19	-1	x	x	x
COc1ccc(NC(=O)N(C)C[C@@H]2Oc3ccc(NS(=O)(=O)c4cn(C)cn4)cc3CC(=O)N([C@@H](C)CO)C[C@H]2C)cc1	u	2	-1	x	0	x
COc1cc(-c2ccc(Nc3ccccc3C(=O)O)c(OC)c2)ccc1Nc1ccccc1C(=O)O	10	-9	0	-13	40*	-3
CCOC(=O)[C@H](Cc1c[nH]c2ccccc12)NC(=O)CN=[N+]=[N-]	-2	x	x	x	38*	-1
O=C(NCc1ccccn1)C1CCC(=O)N(Cc2ccc(Cl)cc2)C1 (stereo not drawn)	10	-3	0	-3	-3	x
COc1ccccc1NC(=O)COC(=O)c1ccc([N+](=O)[O-])s1	7	8	0	7	87*	0
CCCCN(C(=O)c1cccc(-n2cccc2)c1)c1c(N)n(Cc2ccccc2)c(=O)[nH]c1=O	-6	-5	0	-6	57*	-1
COc1ccc(S(=O)(=O)Nc2cc(Sc3ncn[nH]3)c(O)c3ccccc23)cc1	x	x	x	x	x	3
C[C@@H]1CN([C@H](C)CO)C(=O)c2cc(C#C[C@@H](C)O)cnc2O[C@@H]1CN(C)C(=O)c1ccccc1	1	-6	-1	x	-1	x
C[C@H]1CCCCO[C@H](CN(C)C(=O)Nc2cccc3ccccc23)[C@@H](C)CN([C@@H](C)CO)C(=O)c2cc(NC(=O)c3ccncc3)ccc2O1	-8	x	0	x	0	x
Cc1ccc(S(=O)(=O)Nc2ccc3c(c2)C(=O)N([C@@H](C)CO)C[C@H](C)[C@@H](CN(C)S(=O)(=O)c2c(C)noc2C)OCCCC[C@H](C)O3)cc1	1	-4	0	x	-3	x
O=c1oc(-c2ccccc2)nc2sc3c(c12)CCC3	2	-1	0	-5	72*	-4
CN(CC(=O)Nc1c(Cl)cccc1Cl)C(=O)c1cccc(-n2cccc2)c1	-3	0	0	-6	42*	3
C[C@H]1CN([C@@H](C)CO)C(=O)c2cc(NC(=O)Nc3cccc4ccccc34)ccc2O[C@@H]1CN(C)Cc1ccc(-c2ccccc2)cc1	-8	-4	0	-5	-2	x
